We go through 62 compounds from ChEMBL document CHEMBL1139436, “Quantitative structure-activity relationship of sesquiterpene lactones as inhibitors of the transcription factor NF-kappaB” (J Med Chem, 2004).

The target of assay [1] is T1, Nuclear factor NF-kappa-B complex (Homo sapiens) (UniProt Q00653+P19838+Q04206). In words: (§1) Concentration required for complete inhibition of Nuclear factor kappa B DNA binding. Type of assay: protein-complex assay. Summed up: (§2)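 Jurkat T cells (RPMI 1640, 10% FCS, penicillin/streptomycin) pretreated 1 h with sesquiterpene lactone, first at 10, 20, 50, 100 μM, then 1–5 μM or 200–300 μM as needed. Stimulated 1 h with 200 U/mL TNF-α. Total extracts (Totex high-salt buffer) analysed by EMSA with ³²P-labeled NF-κB oligonucleotide, 25 min at room temperature. IC100 is the lowest tested level fully blocking binding; intermediate values assigned the higher level. Each experiment reproduced at least once.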

In assay [2] the target is T1, Nuclear factor NF-kappa-B complex (Homo sapiens). The assay is described as §1. It counts as protein-complex assay. Also on record: unit not given here. Summed up: as §2

T1 sequence (P19838 whole entry, looked up): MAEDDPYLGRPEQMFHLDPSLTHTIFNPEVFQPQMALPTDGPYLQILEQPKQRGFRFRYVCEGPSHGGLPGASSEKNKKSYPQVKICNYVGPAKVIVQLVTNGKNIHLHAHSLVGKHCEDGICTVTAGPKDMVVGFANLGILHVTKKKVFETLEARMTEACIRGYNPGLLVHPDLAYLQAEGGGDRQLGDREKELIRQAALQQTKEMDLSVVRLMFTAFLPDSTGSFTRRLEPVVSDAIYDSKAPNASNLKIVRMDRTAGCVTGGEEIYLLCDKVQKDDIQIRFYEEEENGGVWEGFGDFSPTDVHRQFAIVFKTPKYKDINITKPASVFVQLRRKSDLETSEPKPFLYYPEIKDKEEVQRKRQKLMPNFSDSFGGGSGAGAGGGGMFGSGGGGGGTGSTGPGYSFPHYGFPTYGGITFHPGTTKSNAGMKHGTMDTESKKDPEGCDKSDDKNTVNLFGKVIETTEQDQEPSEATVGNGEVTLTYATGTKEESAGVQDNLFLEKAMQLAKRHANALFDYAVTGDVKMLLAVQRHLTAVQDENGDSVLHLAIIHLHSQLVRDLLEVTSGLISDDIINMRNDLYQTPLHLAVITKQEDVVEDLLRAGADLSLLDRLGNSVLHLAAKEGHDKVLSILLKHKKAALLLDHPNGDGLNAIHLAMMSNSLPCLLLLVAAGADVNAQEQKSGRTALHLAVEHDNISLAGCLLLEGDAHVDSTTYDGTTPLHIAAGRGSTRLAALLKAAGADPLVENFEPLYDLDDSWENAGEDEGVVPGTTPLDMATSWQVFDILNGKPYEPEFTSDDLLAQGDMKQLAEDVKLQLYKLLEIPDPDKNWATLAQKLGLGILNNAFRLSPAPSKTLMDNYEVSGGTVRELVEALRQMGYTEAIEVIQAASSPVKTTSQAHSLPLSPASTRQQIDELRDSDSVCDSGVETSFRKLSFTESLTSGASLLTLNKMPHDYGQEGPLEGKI
T1 sequence (Q00653 whole entry, looked up): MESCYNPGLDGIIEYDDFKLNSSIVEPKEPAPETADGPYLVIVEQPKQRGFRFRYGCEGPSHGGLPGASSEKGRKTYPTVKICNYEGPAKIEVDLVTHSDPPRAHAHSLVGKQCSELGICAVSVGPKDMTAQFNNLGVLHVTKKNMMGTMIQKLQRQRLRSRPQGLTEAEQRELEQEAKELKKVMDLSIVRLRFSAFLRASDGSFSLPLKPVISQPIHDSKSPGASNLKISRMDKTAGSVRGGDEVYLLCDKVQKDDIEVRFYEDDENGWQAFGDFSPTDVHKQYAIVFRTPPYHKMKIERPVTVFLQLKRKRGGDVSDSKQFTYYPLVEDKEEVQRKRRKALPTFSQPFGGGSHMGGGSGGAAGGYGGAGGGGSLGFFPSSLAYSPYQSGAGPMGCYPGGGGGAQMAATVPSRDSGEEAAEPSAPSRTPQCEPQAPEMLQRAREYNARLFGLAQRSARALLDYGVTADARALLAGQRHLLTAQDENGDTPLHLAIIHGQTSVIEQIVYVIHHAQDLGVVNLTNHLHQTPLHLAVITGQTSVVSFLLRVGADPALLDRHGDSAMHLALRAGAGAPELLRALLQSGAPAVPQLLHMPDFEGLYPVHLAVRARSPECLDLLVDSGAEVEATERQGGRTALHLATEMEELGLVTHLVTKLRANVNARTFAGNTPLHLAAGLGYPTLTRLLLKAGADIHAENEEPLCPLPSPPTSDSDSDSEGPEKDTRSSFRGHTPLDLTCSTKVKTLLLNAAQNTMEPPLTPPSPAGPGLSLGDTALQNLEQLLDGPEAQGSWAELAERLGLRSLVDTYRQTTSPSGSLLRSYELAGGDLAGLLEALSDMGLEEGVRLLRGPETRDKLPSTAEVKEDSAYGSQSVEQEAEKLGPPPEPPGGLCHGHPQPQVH
T1 sequence (Q04206 whole entry, looked up): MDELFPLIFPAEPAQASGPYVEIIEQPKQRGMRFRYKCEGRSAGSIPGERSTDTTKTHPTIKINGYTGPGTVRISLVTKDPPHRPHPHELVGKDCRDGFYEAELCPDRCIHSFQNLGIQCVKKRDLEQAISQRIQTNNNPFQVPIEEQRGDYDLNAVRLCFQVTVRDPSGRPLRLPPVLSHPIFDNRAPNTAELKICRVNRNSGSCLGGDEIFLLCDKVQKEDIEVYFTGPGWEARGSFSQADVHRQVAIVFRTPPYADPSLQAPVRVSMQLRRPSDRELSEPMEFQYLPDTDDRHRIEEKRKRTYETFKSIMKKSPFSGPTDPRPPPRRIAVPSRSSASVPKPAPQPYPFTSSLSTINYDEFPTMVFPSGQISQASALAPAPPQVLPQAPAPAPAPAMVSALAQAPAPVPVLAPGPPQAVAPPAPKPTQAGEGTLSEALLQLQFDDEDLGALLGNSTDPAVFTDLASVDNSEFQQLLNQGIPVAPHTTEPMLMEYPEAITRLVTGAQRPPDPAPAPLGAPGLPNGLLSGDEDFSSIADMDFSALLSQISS

Compound `C=C1C(=O)O[C@@H]2C3=C(C(=O)C[C@@H]3C)[C@@H](C)CC[C@@H]12` gave an IC100 in assay [1] of 20 µM. In assay [2], this compound gave a pIC100 of -1.3. Turning to `C=C(C)C(=O)O[C@H]1[C@@H]2[C@H](C)C(=O)O[C@@H]2C[C@@H](C)[C@@H]2C=CC(=O)[C@]21C`, the IC100 in assay [1] was determined as 100 µM. Compound `C=C(CO)C(=O)OC/C1=C/C[C@@H]2C(=C)C(=O)O[C@H]2C/C(COC(C)=O)=C\CC1` returned an IC100 in assay [1] of 50 µM. In assay [2], this compound displayed a pIC100 of -1.69. The matching figures for `C=C1C(=O)O[C@@H]2[C@H]3C(CO)=CC(=O)C3=C(C)CC[C@@H]12`: 50 µM and -1.69.

`C=C1C(=O)O[C@H]2C/C(CO)=C\CC/C(COC(=O)C3(C)CO3)=C\C[C@H]12` (stereo partly specified) returned an IC100 in assay [1] of 50 µM. In addition, the pIC100 in assay [2] was -1.69. The matching figures for `C=C(C)C(=O)O[C@@H]1/C=C(/C=O)[C@H](OC)CCC(=C)[C@H](O)[C@H]2OC(=O)C(=C)[C@@H]21`: 10 µM and -1.

In assay [1], `C=C1C(=O)O[C@H]2/C=C(\C)[C@@H](O)CC/C(C)=C/C[C@H]12` registered an IC100 of 200 µM. The pIC100 in assay [2] is -2. `C=C1C(=O)O[C@]23C[C@H]1CCC(CO)=C2C(=O)C=C3C` displayed an IC100 in assay [1] of 50 µM. Turning to `C=C(C)C(=O)O[C@H]1/C(C=O)=C\CC/C(COC(C)=O)=C\[C@H]2OC(=O)C(=C)[C@@H]2[C@@H]1O`, in assay [1], the IC100 is 5 µM. This compound also had a pIC100 in assay [2] of -0.69. In assay [1], `C=C1C(=O)O[C@H]2C/C(CO)=C\CC/C(COC(=O)C(C)C(C)O)=C\C[C@H]12` (stereo partly specified) had an IC100 of 50 µM. Moreover, the pIC100 in assay [2] was -1.69. The corresponding values for `C=C1C(=O)C[C@H]2C(=C)C(=O)O[C@@H]2/C=C(/COC(=O)C(C)C)CC[C@H]1OC` are 25 µM and -1.39. The matching figures for `C=C1C(=O)OC2/C=C(/C)CC/C=C(/C)[C@@H](OC(C)=O)C[C@@H]12` (stereo partly specified): 200 µM and -2.3. In the case of `C=C1C(=O)O[C@H]2[C@H]1[C@@H](OC(=O)/C(C)=C/C)C/C(C)=C/C(=O)/C=C(/C)[C@@H]2O`, the IC100 in assay [1] was found to be 10 µM. Besides, the pIC100 in assay [2] is -1. The compound `C[C@@H]1C[C@H]2OC(=O)[C@@H](C)[C@H]2[C@H](O)[C@]2(C)C(=O)C=C[C@@H]12` came in with an IC100 in assay [1] of 200 µM. Compound `C=C1C(=O)O[C@@H]2[C@H]3C(C)=CC[C@@H](O)[C@]3(C)CC[C@@H]12` came in with an IC100 in assay [1] of 100 µM. On the same count and under the same terms, with `C=C1C(=O)O[C@@H]2C[C@@]3(C)[C@H](O)CC[C@@](O)(COC(=O)C(C)C)[C@@H]3C[C@H]12` the figure was 200 µM; with `C=C1C(=O)O[C@@H]2C[C@@H](C)[C@@H]3CCC(=O)[C@@]3(C)C[C@H]12`, 50 µM. In assay [1], `C=C1C(=O)O[C@@H]2/C=C(/COC(=O)CC(C)C)CC/C=C(/CO)C(=O)C[C@@H]12` (stereo in doubt; 5) yielded an IC100 of 12.5 µM. This compound also had a pIC100 in assay [2] of -1.09. `C=C1C(=O)O[C@H]2[C@H]1[C@H](OC(=O)C(C)C)[C@@H](OC(C)=O)/C(C=O)=C\CCC1(CO1)[C@@H]2O` (stereo partly specified) had an IC100 in assay [1] of 5 µM. This compound also gave a pIC100 in assay [2] of -0.69. For the compound `C=C1C(=O)O[C@@H]2/C=C(/C)CC/C=C(/C)C[C@@H](OC(=O)C=C(CO)CO)[C@@H]12`, the IC100 in assay [1] stood at 20 µM. Besides, in assay [2], the pIC100 is -1. The matching figures for `C=C1C(=O)O[C@@H]2/C=C(/C)C3=CC(=O)[C@@](C)(C[C@@H](OC(=O)/C(C)=C/C)[C@@H]12)O3`: 5 µM and -0.69. For `C=C1[C@@H]2[C@H]3OC(=O)C(=C)[C@@H]3CC[C@](C)(O)[C@@H]2C[C@@H]1O`, in assay [1], the IC100 worked out at 200 µM. The compound further yielded a pIC100 in assay [2] of -2.3.

Compound `C=C1C(=O)O[C@H]2C/C(CO)=C\CC/C(COC(=O)C(C)CC)=C\C[C@H]12` (stereo partly specified) gave an IC100 in assay [1] of 50 µM. For the same compound, in assay [2], the pIC100 is -1.69.

On to `C=C1C(=O)O[C@@H]2C[C@@]3(C)CC(=O)C(OC(C)=O)=C(C)C3C[C@H]12` (stereo partly specified), for which, in assay [1], the IC100 amounted to 100 µM.

For the compound `C=C1C(=O)O[C@@H]2[C@@H]3[C@@](C)(CC[C@@H]12)[C@@H](O)C[C@H]1O[C@@]31C`, the IC100 in assay [1] is 200 µM. `C=C1C(=O)O[C@@H]2/C=C(/COC(=O)CC(C)C)CC/C=C(/CO)C(=O)C[C@@H]12` (stereo in doubt; 3) had an IC100 in assay [1] of 12.5 µM. In assay [2], this compound returned a pIC100 of -1.09. The compound `C=C(C)C(=O)O[C@H]1/C(C=O)=C\CC/C(C)=C\[C@H]2OC(=O)C(=C)[C@@H]2[C@@H]1O` gave an IC100 in assay [1] of 5 µM. Further, in assay [2], the pIC100 was -0.69. The corresponding values for `C=C1C(=O)O[C@@H]2/C=C(/COC(=O)C(C)C)CC/C=C(/CO)[C@H](O)C[C@@H]12` are 100 µM and -2. In turn, `C=C(C)C(=O)O[C@@H]1C[C@]2(C)CC[C@@](O)(O2)/C(C)=C\[C@H]2OC(=O)C(=C)[C@@H]21` gave an IC100 in assay [1] of 50 µM. The compound further yielded a pIC100 in assay [2] of -1. The corresponding values for `C=C(C)C(=O)O[C@H]1[C@H]2C(=C)C(=O)O[C@@H]2[C@@H](O)C(=C)CC/C=C(/C=O)[C@@H]1OC` are 50 µM and -1.3. The matching figures for `C=C1C(=O)O[C@H]2C[C@]3(C)O[C@@H]3C[C@@H](OC(C)=O)C3=C[C@@H](OC3=O)[C@H]12`: 10 µM and -1. `C=C1C(=O)O[C@@H]2C[C@@H](C)[C@@H]3C=CC(=O)[C@@]3(C)[C@@H](O)[C@H]12`: the IC100 in assay [1] turned out to be 10 µM. In assay [1], `C=C1C(=O)O[C@@H]2/C=C(/C)[C@H](OC(C)=O)C/C=C(/C)CC[C@@H]12` had an IC100 of 50 µM. In assay [2], this compound displayed a pIC100 of -1.69. In assay [1], `C=C1[C@@H]2[C@H]3OC(=O)C(=C)[C@@H]3CCC(=C)[C@@H]2C[C@@H]1OC(=O)C=C(C)C` registered an IC100 of 200 µM. In assay [2], this compound registered a pIC100 of -2.3. In assay [1], `C=C1C(=O)O[C@@H]2C[C@@H](C)[C@@H]3C=CC(=O)[C@@]3(C)[C@@H](OC(=O)C(C)C)[C@H]12` had an IC100 of 20 µM.

In the case of `C=C1C(=O)O[C@@H]2[C@H]3C(C)=CC[C@H]3[C@](C)(O)C[C@H](OC(C)=O)[C@@H]12`, the IC100 in assay [1] was found to be 20 µM. In assay [2], this compound displayed a pIC100 of -1.3. As to `C=C1C(=O)O[C@H]2C/C(CO)=C\CC/C(COC(=O)C(C)(C)O)=C\C[C@H]12`, the IC100 in assay [1] turned out to be 50 µM. The compound further came in with a pIC100 in assay [2] of -1.69. As for `C=C1C(=O)O[C@@H]2/C=C(/C)C3=CC(=O)[C@@](C)(C[C@@H](OC(=O)/C(C)=C\C)[C@@H]12)O3`, in assay [1], the IC100 came to 5 µM. The pIC100 in assay [2] was -0.39. The corresponding values for `C=C(C)C(=O)O[C@H]1[C@H]2C(=C)C(=O)O[C@@H]2[C@H]2O[C@]2(C)CC/C=C(/C=O)[C@@H]1O` are 10 µM and -1. The corresponding values for `C=C(C)C(=O)O[C@H]1C[C@@]2(C)OC(=CC2=O)C(=C)[C@@H](Cl)[C@H]2OC(=O)C(=C)[C@@H]21` are 5 µM and -0.69. The matching figures for `C=C1C(=O)O[C@H]2C[C@H](C)C3=CC(=O)[C@H](C)C3C[C@H]12` (stereo partly specified): 20 µM and -1.3. In assay [1], `C=C(C)C(=O)O[C@@H]1C[C@]2(C)CC[C@@](O)(O2)[C@@H](C)C[C@H]2OC(=O)C(=C)[C@H]12` gave an IC100 of 200 µM. In assay [2], this compound showed a pIC100 of -2.3.

As for `C=C1C(=O)O[C@@H]2[C@H]3C(C)=CC(=O)C3=C(C)C[C@@H](OC(=O)[C@]3(C)O[C@@H]3C)[C@@H]12`, in assay [1], the IC100 worked out at 20 µM. The compound further registered a pIC100 in assay [2] of -1.3. The matching figures for `C=C(CO)C(=O)OC/C1=C/C[C@@H]2C(=C)C(=O)O[C@H]2C/C(CO)=C\CC1`: 20 µM and -1.3.

The compound `C=C1C(=O)O[C@@H]2C[C@H](C)[C@@H]3CC(=O)C(C)=C3C[C@H]12` returned an IC100 in assay [1] of 50 µM.

In assay [1], `C=C1C(=O)O[C@@H]2C[C@@]3(C)[C@H](OC(C)=O)CC[C@](O)(COC(=O)C(C)C)[C@@H]3C[C@H]12` showed an IC100 of 100 µM. Still for that read-out and setting: with `C=C1C(=O)O[C@@H]2[C@H]3C(C)=CC[C@H](O)[C@]3(C)CC[C@@H]12` the figure was 300 µM. The same measure, in the same setting: under `C=C1C(=O)O[C@]23C[C@H]1CCC(COC(C)=O)=C2C(=O)C=C3C` stands 100 µM.

The compound `C=C1C(=O)O[C@@H]2C[C@@H](C)[C@@H]3[C@@H](OC(C)=O)C[C@@H](O)[C@@]3(C)C[C@H]12` came in with an IC100 in assay [1] of 200 µM. As for `C=C1C(=O)O[C@H]2CC(=C)[C@H](O)CC/C(C)=C/[C@@H](O)[C@H]12`, in assay [1], the IC100 is 50 µM. The compound `C=C1[C@H](O)C[C@@H](O)[C@]2(C)CC[C@H]3C(=C)C(=O)O[C@@H]3[C@@H]12` showed an IC100 in assay [1] of 200 µM. The same measure, in the same setting: under `CC(=O)O[C@H]1[C@@H]2[C@H](C)C(=O)O[C@@H]2C[C@@H](C)[C@@H]2C=CC(=O)[C@]21C` stands 200 µM. Still for that read-out and setting: under `C=C1C(=O)OC2[C@H]3O[C@]3(C)CC/C=C(/C)CC[C@@H]12` (stereo partly specified) stands 20 µM; under `C=C1C(=O)O[C@@H]2C[C@@]3(C)[C@H](O)CC[C@](O)(COC(=O)C(C)C)[C@@H]3C[C@H]12`, 200 µM; under `C=C1C(=O)O[C@@H]2[C@H]3C(C)=CC(=O)C3=C(C)CC[C@@H]12`, 50 µM.

`C=C1[C@H](O)C[C@H](O)[C@]2(C)CC[C@H]3C(=C)C(=O)O[C@@H]3[C@@H]12` showed an IC100 in assay [1] of 100 µM.

Compound `C=C1C(=O)O[C@@H]2C[C@@]3(C)[C@H](O)CC=C(COC(=O)C(C)C)[C@@H]3C[C@H]12` returned an IC100 in assay [1] of 50 µM. Regarding `C=C1C(=O)O[C@H]2[C@H]1[C@H](OC(=O)[C@@]1(C)O[C@H]1C)[C@@H](OC(C)=O)/C(C(=O)OC)=C\CC[C@@]1(C)O[C@@H]21`, the IC100 in assay [1] was 10 µM. The same measure, in the same setting: under `C/C=C(\C)C(=O)O[C@H]1[C@@H]2[C@H](C)C(=O)O[C@@H]2C[C@@H](C)[C@@H]2C=CC(=O)[C@]21C` stands 100 µM. As for `C=C1[C@@H]2[C@H]3OC(=O)C(=C)[C@@H]3CCC(=C)[C@@H]2C[C@@H]1OC(C)=O`, the IC100 in assay [1] was 100 µM. Same read-out and setting: with `C=C1C(=O)OC2C[C@@H](C)[C@@H]3C=CC(=O)[C@@]3(C)[C@H](O)[C@H]12` (single isomer, unassigned) the figure was 20 µM; with `C=C1C(=O)O[C@@H]2/C=C(/C)CC/C=C(/C)CC[C@@H]12`, 50 µM.
